Source: ChEMBL document CHEMBL3792298, “Design, synthesis and in vitro evaluation studies of sulfonyl-amino-acetamides as small molecule BACE-1 inhibitors” (Bioorg Med Chem, 2016)

molecular target: T1, Beta-secretase 1 (Homo sapiens, UniProt P56817); experiment: Inhibition of human BACE1 expressed in recombinant baculovirus-infected insect cells using rhodamine conjugated APP-based EVNLDAEFK as substrate at 10 uM after 60 mins by FRET analysis
How it was run: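 Commercial BACE-1 FRET kit run per supplier protocol, with 3X BACE-1 enzyme (1U/ml) in 50mM sodium acetate buffer, pH 4.5. Compounds were made as 10mM DMSO stocks and diluted in buffer to a final 10µM. After 60 min incubation, fluorescence was read with excitation at 545 nm. Percent inhibition is given as mean ± S.D. of triplicate independent experiments.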

T1 sequence (P56817 whole entry): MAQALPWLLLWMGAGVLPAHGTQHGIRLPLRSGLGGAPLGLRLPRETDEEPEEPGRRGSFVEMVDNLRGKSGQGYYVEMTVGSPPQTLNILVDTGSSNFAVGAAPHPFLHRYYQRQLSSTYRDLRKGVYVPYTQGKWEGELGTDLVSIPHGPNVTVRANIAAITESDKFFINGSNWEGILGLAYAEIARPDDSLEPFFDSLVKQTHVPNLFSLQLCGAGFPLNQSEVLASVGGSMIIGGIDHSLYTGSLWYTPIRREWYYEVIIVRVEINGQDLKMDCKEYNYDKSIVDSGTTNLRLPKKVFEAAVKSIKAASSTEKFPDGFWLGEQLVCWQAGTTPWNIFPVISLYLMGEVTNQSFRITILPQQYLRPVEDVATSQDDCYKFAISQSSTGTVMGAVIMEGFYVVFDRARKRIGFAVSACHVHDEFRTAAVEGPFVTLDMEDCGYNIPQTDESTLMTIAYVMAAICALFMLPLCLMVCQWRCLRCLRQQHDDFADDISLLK

| inhibition [%] | SMILES |
| --- | --- |
| 4.83 | O=C(CNS(=O)(=O)c1ccccc1)Nc1cccc(Cl)c1 |
| 28.6 | COc1ccc(S(=O)(=O)NCC(=O)Nc2ccccc2)cc1 |
| 29.5 | O=C(CNS(=O)(=O)c1cccc([N+](=O)[O-])c1)Nc1ccc(Cl)cc1 |
| 42 | O=C(CNS(=O)(=O)c1cccc([N+](=O)[O-])c1)Nc1ccccc1 |
| 14.9 | O=C(CNS(=O)(=O)c1ccccc1[N+](=O)[O-])Nc1ccccc1 |
| 41 | Cc1ccc(NC(=O)CNS(=O)(=O)c2cccc([N+](=O)[O-])c2)c(C)c1 |
| 21.9 | Cc1ccc(S(=O)(=O)NCC(=O)Nc2ccccc2)cc1 |
| 8.72 | O=C(CNS(=O)(=O)c1ccccc1)Nc1ccccc1 |
| 22.8 | O=C(CNS(=O)(=O)c1ccc(Cl)cc1)Nc1ccccc1 |
| 5.03 | O=C(CNS(=O)(=O)c1ccc([N+](=O)[O-])cc1)Nc1ccccc1 |
| 42.1 | O=C(CNS(=O)(=O)c1cccc([N+](=O)[O-])c1)Nc1cccc(Cl)c1 |

Second part, the molecule before the results:

| SMILES | inhibition [%] |
| --- | --- |
| Cc1ccc(NC(=O)CNS(=O)(=O)c2ccccc2[N+](=O)[O-])c(C)c1 | 21.6 |
| Cc1ccccc1S(=O)(=O)NCC(=O)Nc1ccccc1 | 18.5 |
| COc1ccc(S(=O)(=O)NCC(=O)Nc2cccc(Cl)c2)cc1 | 38.3 |
| O=C(CNS(=O)(=O)c1ccccc1[N+](=O)[O-])Nc1cccc(Cl)c1 | 17.5 |
| O=C(CNS(=O)(=O)c1ccccc1[N+](=O)[O-])Nc1ccc(Cl)cc1 | 18.5 |
| CC(=O)Nc1ccc(S(=O)(=O)NCC(=O)Nc2ccc(C)cc2C)cc1 | 61.9 |
| O=C(CNS(=O)(=O)c1ccc([N+](=O)[O-])cc1)Nc1cccc(Cl)c1 | 17 |
| Cc1ccc(S(=O)(=O)NCC(=O)Nc2cccc(Cl)c2)cc1 | 31.8 |
| CC(=O)Nc1ccc(S(=O)(=O)NCC(=O)Nc2ccc(Cl)cc2)cc1 | 37.1 |
| Cc1ccc(S(=O)(=O)NCC(=O)Nc2ccc(Cl)cc2)cc1 | 25.3 |
| O=C(CNS(=O)(=O)c1ccc([N+](=O)[O-])cc1)Nc1ccc(Cl)cc1 | 9.89 |
| O=C(CNS(=O)(=O)c1ccc(Cl)cc1)Nc1cccc(Cl)c1 | 48.6 |
| COc1ccc(S(=O)(=O)NCC(=O)Nc2ccc(Cl)cc2)cc1 | 35.1 |
| Cc1ccc(S(=O)(=O)NCC(=O)Nc2ccc(C)cc2C)cc1 | 35 |
| Cc1ccc(NC(=O)CNS(=O)(=O)c2ccc(Cl)cc2)c(C)c1 | 35.9 |
| COc1ccc(S(=O)(=O)NCC(=O)Nc2ccc(C)cc2C)cc1 | 28.4 |
| CC(=O)Nc1ccc(S(=O)(=O)NCC(=O)Nc2ccccc2)cc1 | 28.9 |
| Cc1ccc(NC(=O)CNS(=O)(=O)c2ccc([N+](=O)[O-])cc2)c(C)c1 | 9.49 |
| CC(=O)Nc1ccc(S(=O)(=O)NCC(=O)Nc2cccc(Cl)c2)cc1 | 52.9 |
| O=C(CNS(=O)(=O)c1ccc(Cl)cc1)Nc1ccc(Cl)cc1 | 34.8 |
| O=C(CNS(=O)(=O)c1ccccc1)Nc1ccc(Cl)cc1 | 5.09 |
| Cc1ccc(NC(=O)CNS(=O)(=O)c2ccccc2)c(C)c1 | 5.38 |

molecular target: T1, Beta-secretase 1; experiment: Inhibition of human BACE1 expressed in recombinant baculovirus-infected insect cells using rhodamine conjugated APP-based EVNLDAEFK as substrate after 60 mins by FRET analysis
How it was run: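 FRET cleavage assay from a commercial BACE-1 kit, following supplier protocol. It used 3X BACE-1 enzyme (1U/ml) in 50mM sodium acetate buffer, pH 4.5. Test compounds were prepared as 10mM DMSO stocks and diluted with buffer. After 60 min incubation, fluorescence was read at 545 nm excitation.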

| IC50 [µM] | SMILES |
| --- | --- |
| 7.9 | CC(=O)Nc1ccc(S(=O)(=O)NCC(=O)Nc2ccc(C)cc2C)cc1 |
